Measured values from PMC7610535 (Nature chemical biology, 2020).
pEC50, pKd: −log10 of the molar value.

Assays:
AURORA-A^K162R = AURORA-A^K162R (Homo sapiens, UniProt O14965+Q96SW2, I57V/K162R); assay: Immunoblot of HA-tagged kinase-dead AURORA-A^K162R; type: cell-based; details: 1 µM, 18 hours
[1] = target: AURORA-A/CEREBLON(TBD) complex (Homo sapiens, UniProt O14965+Q96SW2); assay: Isothermal titration calorimetry, ternary complex; type: binding
MV4-11 cells [2] = assay: Quantitative SILAC mass spectrometry: relative protein abundance in MV4-11 cells; type: cell-based, human; details: 0.1 µM
AURORA-A^Imut = target: T1, AURORA-A^Imut (Homo sapiens, UniProt O14965, A267W/E239R/F157E/I158E/I57V/K153E/K156E/K224E/P191W/R137E/R189E/R375E/S266W); assay: Depletion of AURORA-A interface mutant in MV4-11 cells; type: cell-based; details: 12 mutated amino acids in the presumed interface with CEREBLON
T1 sequence (O14965 1-403 I57V/R137E/K153E/K156E/F157E/I158E/R189E/P191W/K224E/E239R/S266W/A267W/R375E): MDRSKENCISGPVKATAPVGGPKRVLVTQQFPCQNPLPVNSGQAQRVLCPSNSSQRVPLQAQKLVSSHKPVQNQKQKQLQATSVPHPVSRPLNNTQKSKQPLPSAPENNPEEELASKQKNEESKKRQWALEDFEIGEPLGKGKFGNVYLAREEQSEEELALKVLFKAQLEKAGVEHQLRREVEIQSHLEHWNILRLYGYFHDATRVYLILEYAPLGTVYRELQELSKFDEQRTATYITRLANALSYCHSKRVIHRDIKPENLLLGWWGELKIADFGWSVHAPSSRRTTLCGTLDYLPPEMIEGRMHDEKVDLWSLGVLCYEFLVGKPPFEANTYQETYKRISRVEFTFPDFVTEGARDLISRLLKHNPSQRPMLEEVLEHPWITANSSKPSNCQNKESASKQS
In short: (§1)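 HiBiT-tagged wild-type or mutant AURORA-A was expressed stably in MV4-11 cells (infected twice, 24 h apart, selected 72 h after infection). Cells were exposed to serial dilutions of the test compound for 6 h and lysed with lytic detection reagent containing the LgBiT fragment. Luminescence was then read. DC50 and DCmax were derived from the concentration–response data.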

AURORA-A [3] = target: T2, AURORA-A (Homo sapiens, UniProt O14965); assay: AURORA-A-NanoLuc target engagement assay; type: binding
T2 sequence (O14965 1-403): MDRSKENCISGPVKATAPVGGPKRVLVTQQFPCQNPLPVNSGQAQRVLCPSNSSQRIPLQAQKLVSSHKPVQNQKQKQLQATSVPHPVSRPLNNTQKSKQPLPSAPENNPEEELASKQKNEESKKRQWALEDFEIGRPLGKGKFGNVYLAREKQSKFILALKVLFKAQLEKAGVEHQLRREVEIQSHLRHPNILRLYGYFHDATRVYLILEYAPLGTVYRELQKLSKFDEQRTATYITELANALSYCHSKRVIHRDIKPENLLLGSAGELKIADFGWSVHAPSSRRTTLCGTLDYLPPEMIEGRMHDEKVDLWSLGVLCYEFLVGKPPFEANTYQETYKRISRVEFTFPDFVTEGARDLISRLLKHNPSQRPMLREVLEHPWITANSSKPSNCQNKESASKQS

AURORA-A mRNA = assay: Quantitative real-time PCR of AURORA-A mRNA in MV4-11 cells; type: cell-based, human; details: 0.1 µM
In short: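 MV4-11 cells were exposed for 6 h, and RNA and protein were isolated in parallel. AURORA-A mRNA was measured by RT-qPCR and normalised to DMSO-treated control cells; bars are means of technical replicates.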

MV4-11 cells [4] = assay: Annexin/PI flow cytometry, MV4-11 cells; type: cell-based, human; details: 0.5 µM, 72 hours
In short: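 MV4-11 cells were collected together with their culture medium, washed in ice-cold PBS and stained with Annexin V/Pacific Blue in HEPES/NaCl/CaCl2 binding buffer for 15 min at room temperature in the dark. Propidium iodide in buffer was added before flow cytometry. Early (annexin+, PI−) and late (annexin+, PI+) apoptotic cells were counted over 50,000 events.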

[5] = target: CEREBLON thalidomide-binding domain (TBD) (Homo sapiens, UniProt Q96SW2); assay: Isothermal titration calorimetry, CEREBLON-TBD into JB170
Chain of CEREBLON thalidomide-binding domain (TBD) (Q96SW2 320-428): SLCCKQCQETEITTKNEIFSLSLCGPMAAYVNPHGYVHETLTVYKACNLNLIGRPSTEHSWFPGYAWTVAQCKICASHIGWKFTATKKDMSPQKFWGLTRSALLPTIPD

AURORA-B^E162T = AURORA-B^E162T (Homo sapiens, UniProt Q96GD4, E161T); assay: Immunoblot of HA-tagged AURORA-B swap mutant in MV4-11 cells; type: cell-based; details: 6 hours
Chain of AURORA-B^E162T (Q96GD4 1-345 isoform Q96GD4-5 E162T): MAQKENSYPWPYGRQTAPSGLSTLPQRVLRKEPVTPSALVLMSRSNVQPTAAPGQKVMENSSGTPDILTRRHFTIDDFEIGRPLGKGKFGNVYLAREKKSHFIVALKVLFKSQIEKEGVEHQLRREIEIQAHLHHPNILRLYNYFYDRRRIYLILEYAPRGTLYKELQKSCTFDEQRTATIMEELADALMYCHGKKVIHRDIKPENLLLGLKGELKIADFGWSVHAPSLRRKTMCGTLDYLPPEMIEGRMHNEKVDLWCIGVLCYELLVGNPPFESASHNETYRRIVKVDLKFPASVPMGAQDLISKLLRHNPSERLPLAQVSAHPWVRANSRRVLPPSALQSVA

AURORA-A [6] = target: T2, AURORA-A; assay: HiBiT assay: AURORA-A levels based on luciferase measurements in MV4-11 cells; type: cell-based
In short: as §1

ACAD10 = target: T3, ACAD10 (Homo sapiens, UniProt Q6JQN1); assay: Kinobead selectivity profiling: ACAD10; type: binding
T3 sequence (Q6JQN1 1-1059): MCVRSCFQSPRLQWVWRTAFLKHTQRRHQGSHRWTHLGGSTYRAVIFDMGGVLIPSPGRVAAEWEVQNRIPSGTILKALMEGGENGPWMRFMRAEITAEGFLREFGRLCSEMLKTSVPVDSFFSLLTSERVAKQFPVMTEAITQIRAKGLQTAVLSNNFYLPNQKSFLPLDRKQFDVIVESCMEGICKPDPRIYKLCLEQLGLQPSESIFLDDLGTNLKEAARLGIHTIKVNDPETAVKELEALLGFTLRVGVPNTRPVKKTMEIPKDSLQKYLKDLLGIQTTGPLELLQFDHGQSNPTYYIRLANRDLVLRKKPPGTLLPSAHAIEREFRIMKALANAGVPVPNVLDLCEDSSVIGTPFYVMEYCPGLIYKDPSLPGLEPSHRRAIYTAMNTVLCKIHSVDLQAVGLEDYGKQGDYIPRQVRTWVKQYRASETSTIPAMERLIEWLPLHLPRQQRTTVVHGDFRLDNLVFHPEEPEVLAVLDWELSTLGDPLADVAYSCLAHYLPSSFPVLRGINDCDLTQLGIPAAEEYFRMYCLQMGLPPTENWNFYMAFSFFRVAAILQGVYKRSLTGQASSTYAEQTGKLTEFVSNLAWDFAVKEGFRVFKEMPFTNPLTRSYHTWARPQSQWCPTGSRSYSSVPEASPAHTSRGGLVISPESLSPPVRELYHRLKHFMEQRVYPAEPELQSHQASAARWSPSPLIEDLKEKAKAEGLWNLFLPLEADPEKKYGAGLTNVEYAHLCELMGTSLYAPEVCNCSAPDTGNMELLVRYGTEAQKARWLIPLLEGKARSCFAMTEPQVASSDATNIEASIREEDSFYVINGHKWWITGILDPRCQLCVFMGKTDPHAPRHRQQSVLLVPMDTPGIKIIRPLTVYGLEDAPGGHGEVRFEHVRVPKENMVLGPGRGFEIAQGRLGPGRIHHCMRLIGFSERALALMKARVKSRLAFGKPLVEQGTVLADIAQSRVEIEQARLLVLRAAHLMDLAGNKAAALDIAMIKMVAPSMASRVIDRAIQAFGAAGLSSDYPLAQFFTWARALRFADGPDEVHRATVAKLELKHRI

Chain of AURORA-A/CEREBLON(TBD) complex (Q96SW2 320-428, one chain of several): as the sequence (Q96SW2 320-428) above
Chain of AURORA-A^K162R (O14965 whole entry I57V/K162R): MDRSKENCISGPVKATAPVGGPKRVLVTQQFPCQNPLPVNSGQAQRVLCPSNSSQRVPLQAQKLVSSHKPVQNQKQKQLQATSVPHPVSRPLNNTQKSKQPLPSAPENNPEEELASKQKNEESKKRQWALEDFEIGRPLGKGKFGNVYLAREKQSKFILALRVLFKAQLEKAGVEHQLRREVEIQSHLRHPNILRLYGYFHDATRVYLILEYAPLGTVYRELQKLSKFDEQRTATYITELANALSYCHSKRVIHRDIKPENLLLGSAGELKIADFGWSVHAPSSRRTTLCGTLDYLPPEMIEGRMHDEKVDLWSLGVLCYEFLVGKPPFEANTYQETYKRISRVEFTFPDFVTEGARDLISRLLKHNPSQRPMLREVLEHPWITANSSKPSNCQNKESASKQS
Chain of AURORA-A^K162R (Q96SW2 whole entry): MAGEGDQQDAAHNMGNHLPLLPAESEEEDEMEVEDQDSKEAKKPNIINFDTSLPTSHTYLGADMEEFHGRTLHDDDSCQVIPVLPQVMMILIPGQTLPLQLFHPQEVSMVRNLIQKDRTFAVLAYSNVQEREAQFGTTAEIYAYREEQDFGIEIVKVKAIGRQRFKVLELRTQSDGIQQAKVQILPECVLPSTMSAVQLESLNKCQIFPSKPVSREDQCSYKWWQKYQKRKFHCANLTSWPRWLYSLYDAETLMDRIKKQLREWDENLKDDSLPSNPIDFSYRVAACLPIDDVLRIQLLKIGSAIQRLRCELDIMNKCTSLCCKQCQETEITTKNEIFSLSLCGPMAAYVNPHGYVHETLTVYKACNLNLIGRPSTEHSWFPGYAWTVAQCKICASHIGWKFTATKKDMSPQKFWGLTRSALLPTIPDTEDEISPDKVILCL
Chain of AURORA-A^K162R (Q16531 whole entry partner): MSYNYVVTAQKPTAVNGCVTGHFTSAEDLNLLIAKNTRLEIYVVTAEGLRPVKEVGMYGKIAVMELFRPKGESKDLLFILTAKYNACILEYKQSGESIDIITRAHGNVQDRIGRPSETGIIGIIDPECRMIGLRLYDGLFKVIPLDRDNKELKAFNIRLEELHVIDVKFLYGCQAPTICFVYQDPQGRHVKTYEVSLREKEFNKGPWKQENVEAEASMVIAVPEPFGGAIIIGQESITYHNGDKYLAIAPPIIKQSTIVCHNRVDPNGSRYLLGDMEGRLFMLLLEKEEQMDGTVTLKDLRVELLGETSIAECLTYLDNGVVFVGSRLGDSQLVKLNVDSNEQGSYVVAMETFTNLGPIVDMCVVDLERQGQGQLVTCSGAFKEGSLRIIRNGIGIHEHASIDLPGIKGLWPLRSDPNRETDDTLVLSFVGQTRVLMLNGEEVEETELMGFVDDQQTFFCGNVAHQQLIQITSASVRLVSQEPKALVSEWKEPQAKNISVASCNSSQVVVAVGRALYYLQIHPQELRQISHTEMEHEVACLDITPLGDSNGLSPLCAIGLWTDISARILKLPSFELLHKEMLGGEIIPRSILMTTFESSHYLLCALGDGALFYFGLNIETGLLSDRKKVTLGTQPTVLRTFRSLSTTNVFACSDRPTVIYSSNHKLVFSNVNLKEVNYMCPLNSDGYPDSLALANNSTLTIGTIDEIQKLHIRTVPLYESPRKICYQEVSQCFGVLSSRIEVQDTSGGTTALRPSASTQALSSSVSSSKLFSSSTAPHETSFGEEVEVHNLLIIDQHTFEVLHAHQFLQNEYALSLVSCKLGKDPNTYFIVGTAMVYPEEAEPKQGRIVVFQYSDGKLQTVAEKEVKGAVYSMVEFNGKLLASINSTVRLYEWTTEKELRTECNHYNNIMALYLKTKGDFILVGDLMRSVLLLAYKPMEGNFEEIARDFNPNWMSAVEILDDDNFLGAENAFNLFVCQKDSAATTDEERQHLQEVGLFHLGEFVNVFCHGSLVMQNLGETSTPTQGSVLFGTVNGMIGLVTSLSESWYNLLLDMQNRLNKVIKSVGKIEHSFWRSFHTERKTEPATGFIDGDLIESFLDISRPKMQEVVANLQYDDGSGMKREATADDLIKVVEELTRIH

With `COc1cc(Nc2ncc3c(n2)-c2ccc(Cl)cc2C(c2c(F)cccc2OC)=NC3)ccc1C(=O)NCCOCCOCCNC(=O)COc1cccc2c1C(=O)N(C1CCC(=O)NC1=O)C2=O` (centres unmarked) [JB170] the “depletion of AURORA-A^K162R” value (AURORA-A^K162R) was “depleted by JB170 to a similar degree as the unmutated protein”, the pKd [1] was 6.74 and the “destabilization of CEREBLON neosubstrates (GSPT1, CSNK1A1, ZFP91, IZKF1/3)” value (MV4-11 cells [2]; 6 hours) was “none was destabilized”. The “depletion of other proteins (p<0.05, log2FC<-1)” value (MV4-11 cells [2]; 6 hours, 4,259 proteins, including AURORA-B) was “no additional protein was depleted”, the “JB170-mediated depletion of AURORA-A^Imut” value (AURORA-A^Imut) was “not depleted” and the pEC50 (AURORA-A [3]) was 6.71. The “difference of affinities for AURORA-A and AURORA-B” value (AURORA-A [3]; AURORA-A vs AURORA-B, depending on experimental conditions (BRET, Kinobeads)) was 3- to 50 fold, the “AURORA-A mRNA levels” value (AURORA-A mRNA) was “not reduced” and the annexin-positive cells (MV4-11 cells [4]) was 56%. For the same compound, the pKd [5] was 5.16, the “JB170-mediated degradation of AURORA-B^E162T with respect to AURORA-A” value (AURORA-B^E162T) was “strongly attenuated” and the “concentration of maximal depletion of AURORA-A (DCmax)” value (AURORA-A [6]; HiBiT-AURORA-A, 6 hours) was 300 nM. The “concentrations ineffective in depleting AURORA-A (Hook effect)” value (AURORA-A [6]; immunoblot and luminescence assays) was no less than 10 µM and the pKd (ACAD10) was 6.60.
